In article PMC4238911 (Cancer chemotherapy and pharmacology, 2011):
Read-outs that look alike come from different tables or passages of the source.

Key:
[1] = biological target: TrkB (Homo sapiens, UniProt Q16620); type: cell-based
[2] = previous trials; cited from earlier work
[3] = tested on: refractory high-risk neuroblastoma; assay: Tumor response; type: in vivo, human
Outline: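 Children received the oral test compound BID, 5 of 7 days, in 28-day cycles at 25–120 mg/M2/dose (3 + 3 escalation). Response was assessed after cycles 1, 2, 4 and 8, then every 4th cycle. Scoring used NANT criteria (modified International Neuroblastoma Response Criteria), with RECIST for measurable CT/MRI tumor and Curie score for MIBG lesions.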

[4] = clinical; conditions: human, in vivo, po
[5] = Plasma pharmacokinetics of lestaurtinib; conditions: human, po
[6] = tested on: Trk kinase domain; conditions: cited from earlier work
[7] = tested on: JAK2-mutated (JAK2^V617F) myelofibrosis; conditions: 22 patients; cited from earlier work
[8] = subjects of N = 46, all dose levels
[9] = the other subject with mixed response, complete marrow response

Sequence of TrkB (Q16620 32-822, species assumed): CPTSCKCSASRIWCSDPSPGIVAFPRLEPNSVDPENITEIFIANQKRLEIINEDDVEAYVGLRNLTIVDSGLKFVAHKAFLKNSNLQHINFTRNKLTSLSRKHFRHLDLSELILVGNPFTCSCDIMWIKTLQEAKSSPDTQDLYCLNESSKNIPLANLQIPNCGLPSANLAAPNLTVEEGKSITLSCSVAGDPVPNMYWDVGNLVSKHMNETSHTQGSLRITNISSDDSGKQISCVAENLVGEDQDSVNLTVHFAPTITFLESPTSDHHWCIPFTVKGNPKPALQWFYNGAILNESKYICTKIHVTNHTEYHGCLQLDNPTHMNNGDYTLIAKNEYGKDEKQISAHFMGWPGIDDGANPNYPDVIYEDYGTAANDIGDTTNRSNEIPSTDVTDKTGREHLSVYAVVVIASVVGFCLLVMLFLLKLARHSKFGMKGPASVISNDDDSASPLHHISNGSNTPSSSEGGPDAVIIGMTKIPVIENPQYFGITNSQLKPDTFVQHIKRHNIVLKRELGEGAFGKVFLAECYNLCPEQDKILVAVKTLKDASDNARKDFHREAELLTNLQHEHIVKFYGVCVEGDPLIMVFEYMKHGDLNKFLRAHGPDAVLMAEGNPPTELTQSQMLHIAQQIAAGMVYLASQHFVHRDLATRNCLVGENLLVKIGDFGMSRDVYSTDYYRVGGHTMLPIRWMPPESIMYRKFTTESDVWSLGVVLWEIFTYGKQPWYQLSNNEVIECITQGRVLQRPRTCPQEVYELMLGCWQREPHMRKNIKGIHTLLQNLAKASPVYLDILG

C[C@]12O[C@H](C[C@]1(O)CO)n1c3ccccc3c3c4c(c5c6ccccc6n2c5c31)CNC4=O [lestaurtinib, Lestaurtinib]
Plasma inhibition of phospho-TrkB activity ([1]; 1 h post-dosing, 120 mg/M^2): uniform inhibition | Inhibition of phosphorylation of TrkB by immunoblotting ([1]; plasma 1 h after lestaurtinib, days 5 and 26, all ten dose levels, 31 subjects): evident only in cells exposed to plasma from subjects treated at dose levels ≥ 6 | Sustained suppression of TrkB phosphorylation ([1]; pre-drug/trough plasma samples, twice daily dosing): not evident | Patients with grade 1/2 elevated LFTs possibly related to lestaurtinib [2]: ≤ 30% | Duration of prolonged control of disease, median ([3]; 10 of 26 subjects at doses ≥ 70 mg/M^2/dose BID, range 5–28): 10 cycles | Response/SD > 5 months ([3]; dose level 1–3, of total subjects at these dose levels): 0/9 (total subjects at dose levels 1–3) | Response/SD > 5 months ([3]; dose level 4–5 (2 SD)): 2/22 (2 SD) | Response/SD > 5 months ([3]; dose level 5a–8 (2 PR, 2 Mixed, 4 SD)): 8/16 (2 PR, 2 Mixed, 4 SD) | Subjects who maintained a response or SD for at least 5 cycles ([3]; dose levels > 5, 10 of 26 subjects): 38.5% | Patients who maintained a response or SD ([3]; dose levels ≥ 5a, 8/16): 50% | Duration of maintained response or SD, median ([3]; dose levels ≥ 5a, 8/16 patients): 10 months | Subjects with prolonged control of disease ([3]; doses ≥ 70 mg/M^2/dose BID, 10 of 26 subjects): 38.5% | Duration of prolonged stable disease, median ([3]; nine subjects at dose levels ≥ 5): 6 cycles | Marrow tumor content after treatment ([3]; one subject with prolonged stable disease, decreased from 75): 2% | Urine catecholamine response: reduction in HVA ([3]; second subject with PR): 15% | Urine catecholamine response: reduction in VMA ([3]; second subject with PR): 44% | Duration of prolonged stable disease, median ([3]; six subjects, range 5–13): 7 cycles | Number of treatment courses prior to PD: ≥17 months ([3]; subjects of 46): 3/46 | Number of treatment courses prior to PD: 11–16 months ([3]; subjects of 46, one of 3 stopped therapy after 13 cycles due to toxicity): 3 ^b/46 | Number of treatment courses prior to PD: 4–10 months ([3]; subjects of 46, one of 11 stopped therapy after 5 cycles due to toxicity): 11 ^a/46 | Best overall response: Mixed [3, 8]: 3/46 | Best overall response: PR [3, 8]: 2/46 | Best overall response: Progressive disease [3, 8]: 21/46 | Best overall response: Stable disease [3, 8]: 20/46 | Urine catecholamines: reduction in HVA [3, 9]: 15% | Urine catecholamines: reduction in VMA [3, 9]: 45% | AUC(0-t) ([4]; 25 mg/m2): 29500 ng·h/mL | Tmax ([4]; 25 mg/m2): 1.5 h | half-life ([4]; 25 mg/m2): 10.5 ± 3.6 h | AUC(0-t) ([4]; 35 mg/m2): 37500 ng·h/mL | Cmax ([4]; 35 mg/m2): 3390 ng/mL | Tmax ([4]; 35 mg/m2): 2 h | half-life ([4]; 35 mg/m2): 7 h | Cmax ([4]; 45 mg/m2): 3060 ng/mL | half-life ([4]; 45 mg/m2): 4.5 ± 1.2 h | AUC(0-t) ([4]; 55 mg/m2): 34900 ng·h/mL | Tmax ([4]; 55 mg/m2): 1 h | half-life ([4]; 55 mg/m2): 6 ± 3.4 h | AUC(0-inf) ([4]; 62.5 mg/m2): 28900 ng·h/mL | Cmax ([4]; 62.5 mg/m2): 4500 ng/mL | half-life ([4]; 62.5 mg/m2): 4.3 ± 0.9 h | Tmax ([4]; 70 mg/m2): 1 h | half-life ([4]; 70 mg/m2): 3.6 ± 1.4 h | AUC(0-inf) ([4]; 77.5 mg/m2): 54800 ng·h/mL | AUC(0-t) ([4]; 77.5 mg/m2): 47500 ng·h/mL | half-life ([4]; 77.5 mg/m2): 8.2 h | AUC(0-t) ([4]; 85 mg/m2): 15500 ng·h/mL | half-life ([4]; 85 mg/m2): 3.9 h | AUC(0-inf) ([4]; 92.5 mg/m2): 51500 ng·h/mL | half-life ([4]; 92.5 mg/m2): 4.3 h | Cmax ([4]; 120 mg/m2): 3510 ng/mL | half-life ([4]; 120 mg/m2): 7.9 h | Subjects with transaminase elevation grade 3/4 or dose limiting (5 subjects, all dose levels): 11% | MTD (10 dose levels, 25–120 mg/M^2/dose BID): no MTD was defined | Subjects with transaminase elevation grade 1/2 (30 subjects, all dose levels): 64% | Subjects with reversible pancreatitis (grade 2) (after prolonged treatment at higher dose levels): 3 subjects | Hematologic DLTs (all dose levels): no hematologic DLTs identified | # subjects with DLT during course 1 (dose level 4, 55 mg/M^2/dose BID, 7 subjects entered): 7 (1) | # subjects with DLT during course 1 (dose level 5, 70 mg/M^2/dose BID, 10 subjects entered): 10 (2) | # subjects with DLT during course 1 (dose level 8, 120 mg/M^2/dose BID, 6 subjects entered): 6 (1) | Subjects who came off study for toxicity (of 47 enrolled): three | Tmax [5]: 1 to 2 h | AUC(0-inf) ([5]; 25 mg/m2): 39500 ng·h/mL | Cmax ([5]; 25 mg/m2): 2400 ng/mL | AUC(0-inf) ([5]; 35 mg/m2): 41300 ng·h/mL | AUC(0-inf) ([5]; 45 mg/m2): 16400 ng·h/mL | AUC(0-t) ([5]; 45 mg/m2): 15900 ng·h/mL | Tmax ([5]; 45 mg/m2): 1 h | AUC(0-inf) ([5]; 55 mg/m2): 40800 ng·h/mL | Cmax ([5]; 55 mg/m2): 4900 ng/mL | AUC(0-t) ([5]; 62.5 mg/m2): 26600 ng·h/mL | Tmax ([5]; 62.5 mg/m2): 1 h | AUC(0-inf) ([5]; 70 mg/m2): 15800 ng·h/mL | AUC(0-t) ([5]; 70 mg/m2): 15000 ng·h/mL | Cmax ([5]; 70 mg/m2): 3810 ng/mL | Cmax ([5]; 77.5 mg/m2): 3680 ng/mL | Tmax ([5]; 77.5 mg/m2): 2 h | AUC(0-inf) ([5]; 85 mg/m2): 15600 ng·h/mL | Cmax ([5]; 85 mg/m2): 3460 ng/mL | Tmax ([5]; 85 mg/m2): 1 h | AUC(0-t) ([5]; 92.5 mg/m2): 37100 ng·h/mL | Cmax ([5]; 92.5 mg/m2): 8740 ng/mL | Tmax ([5]; 92.5 mg/m2): 1 h | AUC(0-inf) ([5]; 120 mg/m2): 39500 ng·h/mL | AUC(0-t) ([5]; 120 mg/m2): 34900 ng·h/mL | Tmax ([5]; 120 mg/m2): 1.5 h | Concentration that competitively inhibits ATP binding to the Trk kinase domain [6]: nanomolar concentrations | Median duration of response [7]: 14 months | Overall response rate [7]: 27%
